# Activity calls are given as the source filed them. No cut-off for these calls is given here.
# Legend:
# [1] = target: T1, Mitogen-activated protein kinase 14 (Homo sapiens, UniProt Q16539); test: Inhibition of p38alpha assessed as phosphorylation of […] after 60 mins by fluorescence assay
# Method in brief: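 Cascade assay in which activated p38α (6 pM final) activates unactivated MK2 (1 nM), which phosphorylates FITC-labelled Hsp27 peptide (1 nM) with […]. Inhibitor 0.2–10,000 nM. Room temperature, 60 min, EDTA quench. Phospho-peptide quantified by Caliper LabChip; IC50.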
# [2] = tested on: PBMC; test: Antiinflammatory activity in human PBMC assessed as inhibition of LPS-induced TNFalpha production treated 1 hr before LPS challenge measured after 18 hrs; format: functional, cell-based
# Method in brief: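 PBMCs isolated by Ficoll from heparinized blood of two healthy donors, in DMEM with 5% endotoxin-free FBS, 2.5 × 10⁵ cells/well. Pretreated 1 h with compound (0.0001–25 µM range), then stimulated 18 h with 22 ng/ml LPS. Final DMSO 0.25%. Secreted TNFα measured by MSD; IC50 reported.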
# [3] = Metabolic stability in human liver microsomes assessed as compound remaining at 2 uM after 45 mins by LC/MS analysis; format: ADME, Microsome; conditions: read-out: Stability
# [4] = Metabolic stability in rat liver microsomes assessed as compound remaining at 2 uM after 45 mins by LC/MS analysis; format: ADME, Microsome; conditions: read-out: Stability
# [5] = Clearance in iv and po dosed Sprague-Dawley rat; format: ADME, organism-based; conditions: in vivo
# [6] = Half life in iv and po dosed Sprague-Dawley rat; format: ADME, organism-based; conditions: in vivo
# [7] = Bioavailability in iv and po dosed Sprague-Dawley rat; format: ADME, organism-based; conditions: in vivo
# [8] = tested on: Rattus norvegicus; test: Antiinflammatory activity in Lewis rat assessed as inhibition of LPS-induced TNFalpha production at 5 mg/kg, po administered 6 hrs before LPS challenge by ELISA; format: functional
# Method in brief: (§1)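 Adult male Lewis rats (225–250 g), fasted 18 h with free access to water. Compound or vehicle given by oral gavage (1 mL). LPS (E. coli 0111:B4) given 1 mg/kg i.v. in saline 2, 4 or 6 h later. Serum taken by cardiac puncture 90 min after LPS. TNFα quantified against a recombinant rat TNF standard curve with a four-parameter fit. Two vehicle groups per experiment, three experiments.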
# [9] = Solubility of the compound; format: physicochemical
# [10] = target: Tyrosine-protein kinase BTK (Homo sapiens) (UniProt Q06187); test: Inhibition of BTK at 10 uM
# [11] = tested on: Rattus norvegicus; test: Antiinflammatory activity in Lewis rat assessed as inhibition of LPS-induced TNFalpha production at 5 mg/kg, po administered 4 hrs before LPS challenge by ELISA; format: functional; method in brief: as §1
# [12] = tested on: Rattus norvegicus; test: Antiarthritic activity in Lewis rat assessed as inhibition of streptococal cell wall-induced increase of paw volume at 60 mg/kg, po qd for 10 days administered 10 days after streptococal cell wall challenge by displacement plethysmometer analysis; format: functional; conditions: 240 h
# Method in brief: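 Female Lewis rats given intraperitoneal group A streptococcal cell wall peptidoglycan-polysaccharide ([…] bodyweight). Only animals developing the acute phase were treated. Oral gavage (0.5 mL) daily from day 10 to day 21 post-SCW, with methylcellulose/Tween 20 vehicle as comparison. Four to eight animals per group, two paw volumes per animal. Paw volume measured on day 21 by water displacement plethysmometer.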
# [13] = target: Cyclin-dependent kinase 2 (Homo sapiens) (UniProt P24941); test: Inhibition of CDK2 at 10 uM
# [14] = target: Aurora kinase A (Homo sapiens) (UniProt O14965); test: Inhibition of AURKA at 10 uM
# [15] = target: Epidermal growth factor receptor (Homo sapiens) (UniProt P00533); test: Inhibition of EGFR at 10 uM
# [16] = target: Vascular endothelial growth factor receptor 1 (Homo sapiens) (UniProt P17948); test: Inhibition of FLT1 at 10 uM
# [17] = target: Mitogen-activated protein kinase 3 (Homo sapiens) (UniProt P27361); test: Inhibition of ERK1 at 10 uM
# [18] = target: Serine/threonine-protein kinase mTOR (Homo sapiens) (UniProt P42345); test: Inhibition of mTOR at 10 uM
# [19] = target: Inhibitor of nuclear factor kappa-B kinase subunit beta (Homo sapiens) (UniProt O14920); test: Inhibition of IKK-beta at 10 uM
# [20] = target: Interleukin-1 receptor-associated kinase 4 (Homo sapiens) (UniProt Q9NWZ3); test: Inhibition of IRAK4 at 10 uM
# [21] = target: Tyrosine-protein kinase JAK1 (Homo sapiens) (UniProt P23458); test: Inhibition of JAK1 at 10 uM
# [22] = target: Tyrosine-protein kinase JAK2 (Homo sapiens) (UniProt O60674); test: Inhibition of JAK2 at 10 uM
# [23] = target: Tyrosine-protein kinase JAK3 (Homo sapiens) (UniProt P52333); test: Inhibition of JAK3 at 10 uM
# [24] = target: Non-receptor tyrosine-protein kinase TYK2 (Homo sapiens) (UniProt P29597); test: Inhibition of TYK2 at 10 uM
# [25] = target: Vascular endothelial growth factor receptor 2 (Homo sapiens) (UniProt P35968); test: Inhibition of VEGFR2 at 10 uM
# [26] = target: Tyrosine-protein kinase Lck (Homo sapiens) (UniProt P06239); test: Inhibition of LCK at 10 uM
# [27] = target: Dual specificity mitogen-activated protein kinase kinase 1 (Homo sapiens) (UniProt Q02750); test: Inhibition of MEK1 at 10 uM
# [28] = target: Mitogen-activated protein kinase 13 (Homo sapiens) (UniProt O15264); test: Inhibition of p38delta at 10 uM
# [29] = target: Mitogen-activated protein kinase 12 (Homo sapiens) (UniProt P53778); test: Inhibition of p38-gamma at 10 uM
# [30] = Inhibition of JNK at 10 uM
# [31] = target: MAP kinase-activated protein kinase 2 (Homo sapiens) (UniProt P49137); test: Inhibition of MK2 at 10 uM
# [32] = target: High affinity nerve growth factor receptor (Homo sapiens) (UniProt P04629); test: Inhibition of TRKA at 10 uM
# [33] = Inhibition of PDGFR at 10 uM
# [34] = target: RAF proto-oncogene serine/threonine-protein kinase (Homo sapiens) (UniProt P04049); test: Inhibition of c-RAF at 10 uM
# [35] = target: Rho-associated protein kinase 1 (Homo sapiens) (UniProt Q13464); test: Inhibition of ROCK1 at 10 uM
# [36] = target: Rho-associated protein kinase 2 (Homo sapiens) (UniProt O75116); test: Inhibition of ROCK2 at 10 uM
# [37] = target: Tyrosine-protein kinase ZAP-70 (Homo sapiens) (UniProt P43403); test: Inhibition of ZAP70 at 10 uM
# [38] = target: T1, Mitogen-activated protein kinase 14; test: Inhibition of p38alpha at 10 uM
# [39] = target: Mitogen-activated protein kinase 11 (Homo sapiens) (UniProt Q15759); test: Inhibition of p38beta at 10 uM
# [40] = Bioavailability in Sprague-Dawley rat at 5 mg/kg, po; format: ADME, organism-based; conditions: in vivo
# [41] = Bioavailability in Sprague-Dawley rat po as suspension; conditions: in vivo
# [42] = tested on: Rattus norvegicus; test: Antiinflammatory activity in Lewis rat assessed as inhibition of LPS-induced TNFalpha production at 20 mg/kg, po administered 2 hrs before LPS challenge by ELISA; format: functional; method in brief: as §1
# [43] = tested on: Rattus norvegicus; test: Antiinflammatory activity in Lewis rat assessed as inhibition of LPS-induced TNFalpha production at 15 mg/kg, po administered 4 hrs before LPS challenge by ELISA
# T1 sequence (Q16539 whole entry): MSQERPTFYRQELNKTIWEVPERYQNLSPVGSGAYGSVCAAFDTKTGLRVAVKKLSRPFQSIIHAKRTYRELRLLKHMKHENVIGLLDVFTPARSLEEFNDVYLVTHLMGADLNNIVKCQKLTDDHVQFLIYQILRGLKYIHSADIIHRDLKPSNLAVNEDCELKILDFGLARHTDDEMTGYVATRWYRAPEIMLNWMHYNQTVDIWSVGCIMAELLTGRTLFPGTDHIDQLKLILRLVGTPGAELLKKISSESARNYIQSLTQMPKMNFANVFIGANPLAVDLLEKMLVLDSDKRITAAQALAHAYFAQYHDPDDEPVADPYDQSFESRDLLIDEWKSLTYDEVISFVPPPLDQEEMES
# Sequence of Aurora kinase A (Homo sapiens) (O14965 whole entry): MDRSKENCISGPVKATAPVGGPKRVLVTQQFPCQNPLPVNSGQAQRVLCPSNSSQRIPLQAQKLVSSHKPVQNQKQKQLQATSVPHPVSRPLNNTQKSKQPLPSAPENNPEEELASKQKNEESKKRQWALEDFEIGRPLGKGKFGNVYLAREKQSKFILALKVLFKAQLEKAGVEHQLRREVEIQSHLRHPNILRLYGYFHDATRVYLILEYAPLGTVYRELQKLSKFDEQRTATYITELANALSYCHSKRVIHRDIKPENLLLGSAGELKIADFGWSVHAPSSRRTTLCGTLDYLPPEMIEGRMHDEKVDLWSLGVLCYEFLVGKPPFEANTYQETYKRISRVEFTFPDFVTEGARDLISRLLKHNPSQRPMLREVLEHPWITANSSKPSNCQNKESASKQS
# Sequence of Tyrosine-protein kinase JAK2 (Homo sapiens) (O60674 whole entry): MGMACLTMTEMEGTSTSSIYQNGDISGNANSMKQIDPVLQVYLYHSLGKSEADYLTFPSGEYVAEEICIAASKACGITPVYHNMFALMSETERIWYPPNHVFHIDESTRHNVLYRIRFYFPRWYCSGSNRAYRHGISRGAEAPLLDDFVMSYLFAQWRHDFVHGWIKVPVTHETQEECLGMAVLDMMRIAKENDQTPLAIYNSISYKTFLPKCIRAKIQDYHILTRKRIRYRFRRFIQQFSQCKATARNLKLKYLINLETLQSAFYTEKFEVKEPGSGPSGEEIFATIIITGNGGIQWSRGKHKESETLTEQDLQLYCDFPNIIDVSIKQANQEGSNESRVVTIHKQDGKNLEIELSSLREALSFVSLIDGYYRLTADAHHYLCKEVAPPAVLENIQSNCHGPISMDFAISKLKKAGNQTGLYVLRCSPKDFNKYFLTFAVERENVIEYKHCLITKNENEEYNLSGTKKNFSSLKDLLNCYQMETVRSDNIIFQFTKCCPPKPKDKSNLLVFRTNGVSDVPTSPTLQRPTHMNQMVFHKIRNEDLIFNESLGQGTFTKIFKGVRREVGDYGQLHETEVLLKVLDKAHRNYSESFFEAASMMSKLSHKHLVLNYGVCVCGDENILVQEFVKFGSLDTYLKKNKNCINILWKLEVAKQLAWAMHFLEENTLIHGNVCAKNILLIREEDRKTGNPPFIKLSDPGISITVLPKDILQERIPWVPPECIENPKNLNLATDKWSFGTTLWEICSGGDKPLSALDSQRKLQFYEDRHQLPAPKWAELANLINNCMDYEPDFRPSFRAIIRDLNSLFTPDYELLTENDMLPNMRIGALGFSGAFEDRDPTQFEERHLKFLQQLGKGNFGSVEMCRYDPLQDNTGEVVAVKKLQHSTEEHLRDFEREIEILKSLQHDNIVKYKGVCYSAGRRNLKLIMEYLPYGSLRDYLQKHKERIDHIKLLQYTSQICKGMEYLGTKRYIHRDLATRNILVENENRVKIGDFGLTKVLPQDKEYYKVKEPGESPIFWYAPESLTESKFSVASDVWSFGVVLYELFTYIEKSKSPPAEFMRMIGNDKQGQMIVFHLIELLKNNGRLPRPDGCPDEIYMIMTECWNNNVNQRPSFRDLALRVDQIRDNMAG
# Sequence of Dual specificity mitogen-activated protein kinase kinase 1 (Homo sapiens) (Q02750 whole entry): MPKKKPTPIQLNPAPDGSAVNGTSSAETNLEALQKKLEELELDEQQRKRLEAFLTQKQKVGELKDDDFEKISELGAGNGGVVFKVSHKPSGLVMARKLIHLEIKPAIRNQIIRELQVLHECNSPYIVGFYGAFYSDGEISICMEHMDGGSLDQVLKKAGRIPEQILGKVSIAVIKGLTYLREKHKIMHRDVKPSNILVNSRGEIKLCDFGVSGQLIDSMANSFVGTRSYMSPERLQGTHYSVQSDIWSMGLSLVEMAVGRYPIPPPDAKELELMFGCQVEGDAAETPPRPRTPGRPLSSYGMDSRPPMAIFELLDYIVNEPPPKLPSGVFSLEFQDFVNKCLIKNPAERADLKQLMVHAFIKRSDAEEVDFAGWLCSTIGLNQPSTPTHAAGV
# Sequence of Vascular endothelial growth factor receptor 1 (Homo sapiens) (P17948 whole entry): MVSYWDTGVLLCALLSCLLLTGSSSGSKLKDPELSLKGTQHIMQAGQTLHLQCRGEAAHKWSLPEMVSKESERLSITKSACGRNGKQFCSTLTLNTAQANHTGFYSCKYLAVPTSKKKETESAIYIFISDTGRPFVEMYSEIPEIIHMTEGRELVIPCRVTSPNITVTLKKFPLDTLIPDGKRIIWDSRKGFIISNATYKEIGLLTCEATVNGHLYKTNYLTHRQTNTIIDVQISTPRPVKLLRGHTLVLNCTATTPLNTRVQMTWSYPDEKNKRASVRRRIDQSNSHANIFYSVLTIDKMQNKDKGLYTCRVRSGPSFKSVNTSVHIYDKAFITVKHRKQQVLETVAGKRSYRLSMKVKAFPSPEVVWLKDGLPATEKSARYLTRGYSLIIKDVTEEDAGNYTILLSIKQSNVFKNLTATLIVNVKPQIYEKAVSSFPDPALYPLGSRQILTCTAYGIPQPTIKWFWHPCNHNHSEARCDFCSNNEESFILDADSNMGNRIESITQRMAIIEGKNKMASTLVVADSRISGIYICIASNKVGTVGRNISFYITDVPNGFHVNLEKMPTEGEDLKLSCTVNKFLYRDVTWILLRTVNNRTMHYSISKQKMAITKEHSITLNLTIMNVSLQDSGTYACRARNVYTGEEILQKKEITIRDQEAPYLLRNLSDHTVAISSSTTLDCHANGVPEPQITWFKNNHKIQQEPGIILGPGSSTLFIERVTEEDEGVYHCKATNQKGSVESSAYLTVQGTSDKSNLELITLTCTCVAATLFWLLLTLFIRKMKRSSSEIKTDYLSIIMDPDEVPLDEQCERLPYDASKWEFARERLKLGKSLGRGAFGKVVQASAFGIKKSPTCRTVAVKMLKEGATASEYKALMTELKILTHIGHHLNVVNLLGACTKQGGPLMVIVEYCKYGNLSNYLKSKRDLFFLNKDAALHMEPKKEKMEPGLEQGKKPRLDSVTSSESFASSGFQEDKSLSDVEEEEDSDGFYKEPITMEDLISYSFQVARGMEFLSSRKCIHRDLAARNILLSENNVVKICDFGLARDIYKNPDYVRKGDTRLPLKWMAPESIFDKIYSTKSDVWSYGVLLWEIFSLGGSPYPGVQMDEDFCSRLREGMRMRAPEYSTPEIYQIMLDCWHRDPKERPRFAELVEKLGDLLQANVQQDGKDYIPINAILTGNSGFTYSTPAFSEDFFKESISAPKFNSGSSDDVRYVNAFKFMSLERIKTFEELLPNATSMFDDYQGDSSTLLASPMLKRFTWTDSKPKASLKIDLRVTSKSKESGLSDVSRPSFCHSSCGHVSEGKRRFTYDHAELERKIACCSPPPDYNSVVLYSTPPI
# Sequence of Vascular endothelial growth factor receptor 2 (Homo sapiens) (P35968 whole entry): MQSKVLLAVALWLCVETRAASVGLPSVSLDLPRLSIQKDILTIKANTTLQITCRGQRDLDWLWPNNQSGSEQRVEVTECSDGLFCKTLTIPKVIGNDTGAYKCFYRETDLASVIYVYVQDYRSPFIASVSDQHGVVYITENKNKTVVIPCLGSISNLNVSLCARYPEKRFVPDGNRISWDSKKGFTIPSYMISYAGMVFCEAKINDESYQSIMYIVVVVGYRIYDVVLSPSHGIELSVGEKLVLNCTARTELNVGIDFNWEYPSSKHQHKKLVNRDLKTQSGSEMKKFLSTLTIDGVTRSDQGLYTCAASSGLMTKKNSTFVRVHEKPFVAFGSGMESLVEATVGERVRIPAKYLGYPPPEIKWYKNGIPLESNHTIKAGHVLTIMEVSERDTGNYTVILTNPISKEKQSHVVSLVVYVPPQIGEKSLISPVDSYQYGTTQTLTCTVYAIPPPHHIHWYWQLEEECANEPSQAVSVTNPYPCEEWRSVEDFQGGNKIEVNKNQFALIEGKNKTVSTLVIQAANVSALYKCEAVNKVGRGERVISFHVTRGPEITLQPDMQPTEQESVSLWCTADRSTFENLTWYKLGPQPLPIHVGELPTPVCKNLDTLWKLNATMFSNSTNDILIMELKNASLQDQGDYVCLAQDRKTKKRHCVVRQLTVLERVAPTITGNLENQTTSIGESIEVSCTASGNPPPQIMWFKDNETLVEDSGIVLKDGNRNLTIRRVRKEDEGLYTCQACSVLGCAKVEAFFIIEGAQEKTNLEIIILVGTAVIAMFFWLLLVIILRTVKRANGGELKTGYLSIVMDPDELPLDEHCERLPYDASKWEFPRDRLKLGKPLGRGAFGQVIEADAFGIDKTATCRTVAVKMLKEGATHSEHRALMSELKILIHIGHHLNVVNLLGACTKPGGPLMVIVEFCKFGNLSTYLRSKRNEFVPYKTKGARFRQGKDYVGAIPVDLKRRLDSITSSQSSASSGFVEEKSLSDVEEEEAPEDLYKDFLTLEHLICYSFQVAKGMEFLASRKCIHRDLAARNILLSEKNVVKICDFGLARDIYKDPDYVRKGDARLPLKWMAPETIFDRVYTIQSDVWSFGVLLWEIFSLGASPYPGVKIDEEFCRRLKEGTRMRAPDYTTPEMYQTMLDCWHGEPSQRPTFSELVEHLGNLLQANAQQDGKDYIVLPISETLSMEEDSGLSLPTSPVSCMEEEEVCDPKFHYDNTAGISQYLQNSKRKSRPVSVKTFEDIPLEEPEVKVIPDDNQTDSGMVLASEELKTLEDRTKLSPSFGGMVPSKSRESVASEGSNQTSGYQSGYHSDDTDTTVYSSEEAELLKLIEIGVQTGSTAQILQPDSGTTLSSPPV
SMILES,IC50 [1] [nM],IC50 [2] [nM],"remaining at 0.75 h, 2 µM [3] [%]","remaining at 0.75 h, 2 µM [4] [%]",clearance [5] [mL/min/kg],half-life [6] [h],bioavailability [7] [%],solubility [9] [µg/mL],inhibition [10] [%],inhibition in vivo at 5 mg/kg [11] [%],inhibition in vivo at 60 mg/kg [12] [%],inhibition [13] [%],inhibition [14] [%],inhibition [15] [%],inhibition [16] [%],inhibition [17] [%],inhibition [18] [%],inhibition [19] [%],inhibition [20] [%],inhibition [21] [%],further results
Cc1cc(OCc2ccc(F)cc2F)c(Cl)c(=O)n1-c1c(F)cccc1F,4,17,74,87,12.8,1.8,21,< 10,–,–,–,–,–,–,–,–,–,–,–,–,inhibition in vivo at 5 mg/kg [8]: 83%
O=c1c(Cl)c(OCc2ccc(F)cc2F)cc(CO)n1-c1c(F)cccc1F,8,45,70,69,5.9,1.5,32,< 10,< 50,81,33,< 50,< 50,< 50,< 50,< 50,< 50,< 50,< 50,< 50,inhibition [22]: < 50%; inhibition [23]: < 50%; inhibition [24]: < 50%; inhibition [25]: < 50%; inhibition [26]: < 50%; inhibition [27]: < 50%; inhibition [28]: < 50%; inhibition [29]: < 50%; inhibition [30]: < 50%; inhibition [31]: < 50%; inhibition [32]: < 50%; inhibition [33]: < 50%; inhibition [34]: < 50%; inhibition [35]: < 50%; inhibition [36]: < 50%; inhibition [37]: < 50%; inhibition [38]: Active; inhibition [39]: Active
Cc1cc(OCc2ccc(F)cc2F)c(Br)c(=O)n1-c1cccc(C(N)=O)c1,12,64,100,97,9.34,3.4,–,< 10,< 50,89,40,< 50,< 50,< 50,< 50,< 50,< 50,< 50,< 50,< 50,bioavailability [40]: 93%; inhibition [22]: < 50%; inhibition [23]: < 50%; inhibition [24]: < 50%; inhibition [25]: < 50%; inhibition [26]: < 50%; inhibition [27]: < 50%; inhibition [28]: < 50%; inhibition [29]: < 50%; inhibition [30]: < 50%; inhibition [31]: < 50%; inhibition [32]: < 50%; inhibition [33]: < 50%; inhibition [34]: < 50%; inhibition [35]: < 50%; inhibition [36]: < 50%; inhibition [37]: < 50%; inhibition [38]: Active; inhibition [39]: Active; bioavailability [41]: 7%
Cc1cccc(C)c1-n1c(C)cc(OCc2ccc(F)cc2F)c(Br)c1=O,2,25,3,1,–,–,–,–,–,–,–,–,–,–,–,–,–,–,–,–,inhibition in vivo at 20 mg/kg [42]: 66%
CN(C)Cc1cc(OCc2ccc(F)cc2F)c(Br)c(=O)n1-c1c(F)cccc1F,6,50,0,0,–,–,–,–,–,–,–,–,–,–,–,–,–,–,–,–,inhibition in vivo at 15 mg/kg [43]: 69%
O=c1c(Br)c(OCc2ccc(F)cc2F)cc(CO)n1-c1c(F)cccc1F,5,25,39,65,4,8.9,19,< 10,–,93,–,–,–,–,–,–,–,–,–,–,–
